High-throughput results deposited in PubChem by several laboratories.
FXIa mix inh – blocks human factor XIa in pooled compound mixtures; AID 680; actives 0.19% (n = 62,000); purified FXIa, fluorogenic substrate; P03951; inhibition, % at 5 µM;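 note: each value is inhibition by a whole ten-compound pool holding the compound; 0% = enzyme with no mixture and 100% = wells lacking enzyme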
HePTP inh – human HePTP phosphatase inhibition | inhibition, % at 20 µM | recombinant HePTP phosphatase activity, OD absorbance | actives 0.64% (n = 110,000) | P35236 | AID 521; in the data active = inhibition above about 50%;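 note: plate controls were vehicle for no effect and reference inhibitor for full effect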
FXIIa mix inh – factor XIIa (human) inhibition, mixture screen. AID 684. actives 0.2% (n = 62,000). inhibition, % at 5 µM. purified FXIIa, fluorogenic substrate, pooled mixtures. P00748;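 note: 0% = enzyme without compound and 100% = no enzyme blank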
Target sequence (P00748 20-372 limits assumed): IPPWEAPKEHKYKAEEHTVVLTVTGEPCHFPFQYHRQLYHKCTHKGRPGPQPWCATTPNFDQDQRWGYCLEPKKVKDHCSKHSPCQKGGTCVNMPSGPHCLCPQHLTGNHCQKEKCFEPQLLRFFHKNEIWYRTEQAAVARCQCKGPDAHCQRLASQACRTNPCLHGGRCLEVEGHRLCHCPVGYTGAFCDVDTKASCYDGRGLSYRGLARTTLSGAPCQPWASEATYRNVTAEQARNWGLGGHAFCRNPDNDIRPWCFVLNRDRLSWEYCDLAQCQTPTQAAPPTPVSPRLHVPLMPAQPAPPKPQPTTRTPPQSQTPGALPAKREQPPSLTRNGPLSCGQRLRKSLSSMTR
Target sequence (P00748 373-615 limits assumed): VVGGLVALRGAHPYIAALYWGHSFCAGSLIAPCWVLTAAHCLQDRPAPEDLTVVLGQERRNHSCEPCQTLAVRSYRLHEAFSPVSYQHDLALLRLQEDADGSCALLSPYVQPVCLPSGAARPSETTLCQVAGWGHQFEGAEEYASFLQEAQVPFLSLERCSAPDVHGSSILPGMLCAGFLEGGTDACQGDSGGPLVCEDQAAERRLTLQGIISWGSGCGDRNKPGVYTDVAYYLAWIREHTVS
AP complement – orthogonal test for alternative complement pathway inhibitors; Human serum alternative complement pathway, LPS-coated ELISA, C3 deposition; tested in compound mixtures; inhibition, % at 5 µM; actives 0.08% (n = 62,000); AID 1235;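 active = inhibition above 30% in each of the two pooled mixtures holding the compound, so the lower value exceeds 30%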;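 note: 0% = serum in Mg-EGTA without compound and 100% = EDTA serum blank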
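Test system: human serum alternative complement pathway, C3 deposition on LPS-coated wells; also added: Plate-bound LPS; doses: 5 µM per compound in ten-compound mixtures; schedule: 1 h at 37 °C; detection: Anti-C3 ELISA, OD 450 nm; evaluation: percent inhibition of C3 deposition onto LPS; repeats: two pool placements per compound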
BAP1 inh – inhibitors of human BAP1 deubiquitinase; Q92560; recombinant BAP1, Ub-AMC hydrolysis fluorescence kinetic; active compounds read low; calls only at 20 µM; actives 0.48% (n = 72,000); AID 436;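 active = activity remaining at or below 50% of control, provided the compound also passes the data quality filters; inactive = the rest, including low values that fail the filters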;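 note: 100% = DMSO wells rate and 0% = substrate alone blank rate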
* hit, by the source's call; i = inactive; / = no result shown; + = active, no number; ! = not confirmed by another sample. Shown are actives, neighbours in structure and some others; about 1% of the full set was active somewhere. Cut-off read from the data, not from the text of the source, unless noted: active = inhibition above about 20% (passing the limit was not always enough); inactive = the rest.

SMILES | FXIa mix inh | HePTP inh | FXIIa mix inh | AP complement | BAP1 inh
O=C(O)CCCC(=O)OCc1ccco1 | / | 102* | / | / | /
CC(=O)NC1=NC(=O)/C(=C\c2ccc(-c3ccccc3C(=O)O)o2)S1 | / | 51* | / | / | /
Cc1cc(=O)oc(C)c1C(=O)NCCCN1CCN(c2ccccc2F)CC1 | 37* | 11 | 7 | 10 | i
CCn1cnc2sc(C(=O)N(Cc3ccc(N(C)C)cc3)Cc3ccco3)c(C)c2c1=O | 23* | 9 | -20 | 1 | i
CCOC(=O)c1c(NC(=S)Nc2ccccc2)sc2c1CCN(Cc1ccccc1)C2 | / | -14 | / | / | /
Cc1cc(-c2ccccc2)c2c3c(cn2n1)c(=O)n(C)c(=O)n3C | 12 | 8 | -16 | 0 | i
O=C1/C(=C/c2ccc(Cl)cc2Cl)SC(=S)N1C1CCS(=O)(=O)C1 (stereo unspecified) | / | 4 | / | / | /
CC(C)(C)OC(=O)N[C@@H](Cc1ccccc1)c1nnc(SCC(=O)O)o1 | -4 | 8 | 6 | -5 | i
Oc1c(Br)cc(/C=N/Nc2nnc3c(n2)[nH]c2ccccc23)c(Br)c1O | / | 89* | / | / | /
O=C(O)CCN1C(=O)/C(=C/c2ccc(-c3ccc(Cl)cc3)o2)SC1=S | / | 102* | / | / | /
Cc1cc(C)n(C(=O)CNC(=O)c2ccc(Cl)cc2)n1 | / | -5 | / | / | /
S=c1[nH]nc2c3c4c(sc3n3c(=S)[nH]nc3n12)CCC4 | / | 101* | / | / | /
CN(C)CCNC(=O)c1cc2ccccc2oc1=O | 3 | 4 | 21* | -5 | i
CCc1ccc(S(=O)(=O)Nc2ccc(NC(C)=O)cc2)cc1 | / | 103* | / | / | /
Cc1cc(N/C=C/C(=O)c2ccc(Cl)s2)no1 | / | 102* | / | / | /
CCOC(=O)c1[nH]c2ccc(F)cc2c1NC(=O)CN1CCc2cc(OC)c(OC)cc2C1 | 2 | 0 | 10 | 35* | i
COc1ccc(-c2csc(NC(=O)c3cccnc3)n2)cc1Br | / | / | / | / | i
CCCC1=C(C(=O)OCC)C(c2ccc(Cl)cc2Cl)NC(=O)N1 (stereo unspecified) | / | -2 | / | / | /
O=C(Nc1ccc(N2CCCCC2)c(Cl)c1)c1ccc(-c2ccc(F)cc2)o1 | / | -2 | / | / | /
C=CCN1C(=O)/C(=C\c2ccc(-c3ccc(C)cc3Br)o2)C(=O)NC1=S | / | 102* | / | / | /
COc1cc(Br)cc(/C=N/NC(=O)COc2cccc(Cl)c2)c1O | / | 99* | / | / | /
C=CCN1C(=O)/C(=C/c2ccc(C)cc2)C(=O)NC1=S | / | 9 | / | / | /
CCOc1ccc(N2C(=O)NC(=O)/C(=C/c3ccc(-c4ccc(C(=O)O)c(Cl)c4)o3)C2=O)cc1 | / | 103* | / | / | /
COc1ccccc1N1C(=O)NC(=O)/C(=C\c2cc3ccccc3n2C)C1=O | / | 0 | / | / | /
CCOc1ccc(C(=O)Nc2ccc(OC(F)(F)F)cc2)cc1 | / | 103* | / | / | /
SMILES | FXIa mix inh | HePTP inh | FXIIa mix inh | AP complement | BAP1 inh
C=CCN1C(=O)/C(=C\c2c(Cl)cccc2Cl)SC1=S | / | -8 | / | / | /
Oc1[nH]c2ccccc2c1C1=NCCCC1 | 3 | 11 | -9 | 8 | i
S=C(Nc1ccccc1)Nc1ccc(-c2ccc(NC(=S)Nc3ccccc3)cc2)cc1 | / | -5 | / | / | /
C=CCN1C(=O)/C(=C\c2ccc(-c3cccc([N+](=O)[O-])c3)o2)C(=O)NC1=S | / | 96* | / | / | /
CCOc1cc(C=O)ccc1OCCN1CCOCC1 | / | -12 | / | / | /
COC(=O)c1ccc(C(=O)OC)c(NC(=O)C(C(C)C)N2C(=O)c3ccccc3C2=O)c1 (stereo unspecified) | / | -2 | / | / | /
O=C1N=c2ccc(Cl)cc2=C1c1sc(=O)n(-c2ccccc2)c1O | / | 12 | / | / | /
Cc1ccc(Cn2ncc3c(N4CCN(Cc5ccc(Cl)cc5)CC4)ncnc32)cc1 | / | 10 | / | / | /
CC(C)c1ccc2oc(=O)cc(CN3CCN(c4ccc(F)cc4)CC3)c2c1 | 2 | 3 | 5 | 40* | i
Oc1ccc(-c2[nH]ncc2Oc2ccccc2)c(O)c1O | / | / | / | / | i
CCOC(=O)C1=C(O)/C(=C/c2ccc(Br)cc2)SC1=Nc1ccc([N+](=O)[O-])cc1 | / | 4 | / | / | /
COc1ccc(C(=O)Nc2cccc(NC(=O)c3ccccc3Br)c2)cc1[N+](=O)[O-] | / | 7 | / | / | /
O=C(NCCc1ccccc1)C(=O)NCc1ccc2c(c1)OCO2 | / | -2 | / | / | /
CC(C)(C)OC(=O)N[C@@H](Cc1ccccc1)c1nnc(S(=O)(=O)Cc2ccccc2)o1 | 8 | 2 | -3 | 31* | i
N/C(=C\C(=O)c1ccccc1O)C(Cl)(Cl)Cl | / | 3 | / | / | /
CN1C(=O)/C(=C/C=C/c2ccco2)SC1=S | / | 52* | / | / | /
O=C1N=C(N2CCOCC2)S/C1=C/c1ccc(Cl)cc1 | / | 102* | / | / | /
COC(=O)c1ccc(S(=O)(=O)N(Cc2cc3cc4c(cc3[nH]c2=O)OCO4)C2CCCCC2)cc1 | 4 | 5 | 1 | 13 | +
CCOc1ccc(C(=O)Nc2ccc(OC(F)(F)F)cc2)cc1Br | / | 8 | / | / | /
Oc1cccc(C=Nc2ccccc2O)c1 | / | -16 | / | / | /
O=C(CSc1nc2ccccc2o1)Nc1ccccc1N1CCCCCC1 | 38* | 12 | 2 | 3 | i
COc1ccc(-c2nnc(SCC(=O)c3[nH]c(C)c(C(C)=O)c3C)o2)cc1 | -6 | 4 | -14 | 20 | i
CCOc1ccc(/C=C/C(=O)NC(c2ccccc2)c2ccccc2)cc1OC | / | 4 | / | / | /
Cc1ccc(/C=C2\C=C(c3ccc(Cl)cc3)OC2=O)o1 | / | 82* | / | / | /
CC(/C=C/c1ccco1)=N\NC(=O)c1cccc(F)c1 | / | -3 | / | / | /
SMILES | FXIa mix inh | HePTP inh | FXIIa mix inh | AP complement | BAP1 inh
CCOC(=O)CSCCOc1ccc(/C=C2/C(=O)NC(=O)N(c3cccc(C)c3)C2=O)cc1OC | / | -10 | / | / | /
Cc1nc2ccccn2c1P(=O)(N1CCCCC1)N1CCCCC1 | 6 | 11 | 20* | 17 | i
Cc1cccc(S(=O)(=O)N2CCSC2c2cccc(Cl)c2)c1 (stereo unspecified) | / | 5 | / | / | /
CCOc1ccc(C2C=C(c3ccc(C)cc3)Nc3ncnn32)cc1 (stereo unspecified) | 23* | -1 | -18 | -2 | i
COc1ccccc1N1CCN(c2ncnc3c2oc2ccccc23)CC1 | 10 | 7 | 3 | 33* | i
CCOC(=O)C1NN=C(C(=O)c2ccccc2)C1c1ccc(OC)cc1 (stereo unspecified) | / | 104* | / | / | /
COc1ccc(CCN2C(=O)CSC2c2ccc([N+](=O)[O-])cc2)cc1OC (stereo unspecified) | / | 104* | / | / | /
COC(=O)CCC(=O)NNc1ccc([N+](=O)[O-])cc1 | / | 60* | / | / | /
CCOc1c(/C=C2\Sc3ccccc3C2=O)cccc1OC | / | -13 | / | / | /
O=C(/C=C\c1ccco1)Oc1ccc(/C=N\NC(=O)c2cncc(Br)c2)cc1 | / | 58* | / | / | /
N#CC(C#N)=NNc1ccccc1C(=O)O | / | 10 | / | / | /
COc1ccc(S(=O)(=O)N2CCC(NC(=O)Nc3ccc(C)cc3)CC2)cc1 | 4 | 5 | 22* | -11 | i
COc1cc(NC(=O)COc2ccccc2C)cc(OC)c1 | / | 3 | / | / | /
CCOC(=O)c1ccc(NC(=O)CN(c2ccccc2OCC)S(=O)(=O)c2ccccc2)cc1 | / | 104* | / | / | /
